Results on six compounds are retold here after ChEMBL document CHEMBL1125814, “Folic acid analogues lacking the 2-carbon are substrates for folylpolyglutamate synthetase and inhibit cell growth” (J Med Chem, 1991).

SMILES strings stand for the structures.

Data set [1] can be described thus: Relative maximal velocity (Vmax) as folylpolyglutamate synthetase substrate of the compound. The class given is ADME.
Data set [2] concerns L1210. The data set is described as follows: Compound was tested for inhibition of L1210 cell growth. It is filed as functional, cell-based. The following applies: Mus musculus. The essentials:
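Exponentially growing L1210 mouse leukemia cells seeded at (2.0–2.5) × 10^4/mL in RPMI-1640 with 10% dialyzed fetal bovine serum. Compound added in phosphate-buffered saline. Incubated 72 h at 37 °C, 5% CO2, humidified. Cells counted with a Coulter counter. IC50 taken from 1 or 2 experiments.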

Data set [3] in a line: Ratio of relative Vmax to that of Km values. The class given is ADME.

As to `N#Cc1nc(CNc2ccc(C(=O)NC(CCC(=O)O)C(=O)O)cc2)cnc1N` (stereo not given), in data set [1], the “Relative Vmax” value was determined as 1.06. For the same compound, the IC50 in data set [2] worked out at 217 µM. Further, the Ratio in data set [3] is 0.7.
The like results for `NC(=O)c1nc(CNc2ccc(C(=O)NC(CCC(=O)O)C(=O)O)cc2)cnc1N` (stereo not given) were, in that order, 0.99, 5.5 µM and 1.52.
The like results for `NC(=O)c1nc(CN(C=O)c2ccc(C(=O)NC(CCC(=O)O)C(=O)O)cc2)cnc1N` (stereo not given) were, in that order, 1.84, 85 µM and 2.6.
In the case of `Nc1nc(N)c2nc(CNc3ccc(C(=O)N[C@@H](CCC(=O)O)C(=O)O)cc3)cnc2n1` [AMINOPTERIN], the “Relative Vmax” value in data set [1] is on record as 1.59. In data set [3], the Ratio stood at 10.1.
The like results for `Nc1nc2ncc(CNc3ccc(C(=O)N[C@@H](CCC(=O)O)C(=O)O)cc3)nc2c(=O)[nH]1` [FOLIC ACID] were, in that order, 1 and 1.
The like results for `CN(Cc1cnc2nc(N)nc(N)c2n1)c1ccc(C(=O)N[C@@H](CCC(=O)O)C(=O)O)cc1` [METHOTREXATE] were, in that order, 0.99 and 0.9.
